The text below walks through data of ChEMBL document CHEMBL4004822, “Thienopyrimidinone Based Sirtuin-2 (SIRT2)-Selective Inhibitors Bind in the Ligand Induced Selectivity Pocket” (J Med Chem, 2017).

This assay concerns the target T1, NAD-dependent protein deacetylase sirtuin-2 (Homo sapiens) (UniProt Q8IXJ6).
T1 sequence (whole entry): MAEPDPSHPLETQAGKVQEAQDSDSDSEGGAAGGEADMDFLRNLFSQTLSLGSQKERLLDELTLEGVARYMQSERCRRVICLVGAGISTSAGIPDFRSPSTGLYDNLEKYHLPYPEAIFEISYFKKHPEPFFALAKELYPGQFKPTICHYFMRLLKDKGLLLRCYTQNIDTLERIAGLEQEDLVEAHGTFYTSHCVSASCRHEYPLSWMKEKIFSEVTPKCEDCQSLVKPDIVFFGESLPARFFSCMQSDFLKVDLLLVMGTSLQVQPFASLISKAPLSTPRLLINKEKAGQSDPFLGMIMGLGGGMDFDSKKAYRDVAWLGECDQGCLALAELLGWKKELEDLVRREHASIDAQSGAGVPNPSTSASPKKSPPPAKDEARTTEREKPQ
Put plainly: Inhibition of recombinant human C-terminal His-tagged SIRT2 (50 to 389 end residues) expressed in Escherichia coli at 10 uM using p53 derived (379 to 382 residues) fluorogenic peptide substrate RHKK(Ac)-AMC preincubated for 10 mins followed by substrate addition in presence of NAD+ by fluorescence assay relative to control. The method in brief:
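Two-step fluorogenic assay with p53 379–382 RHKK(Ac)-AMC. Compound (from 10 mM DMSO stock) preincubated ~10 min with human SIRT before substrate addition. Developer then releases fluorophore, read at ex 360/em 460 nm.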

The structures appear in SMILES notation.

Regarding `O=c1c2c3c(sc2ncn1Cc1ccc2ccccc2c1)CC(NC1CCOCC1)CC3` (centres undefined), the inhibition (commonly the drop in the measured response relative to a control, in per cent) came out at 52%.
The value for `COc1ccccc1CCNC1CCc2c(sc3ncn(Cc4ccc5ccccc5c4)c(=O)c23)C1` (centres undefined) was 67%; that for `COc1cccc(Cn2cnc3sc4c(c3c2=O)CCC(NCc2cccnc2)C4)c1` (centres undefined) was 27%.
Under `O=c1c2c3c(sc2ncn1Cc1cccc(-c2ccccc2)c1)CC(NC1CCCc2ccccc21)CC3` (centres undefined) stands 22%; under `O=c1c2c3c(sc2ncn1Cc1cccc2ccccc12)CC(NC1CCCC1)CC3` (centres undefined), 61%.
The value for `O=c1c2c3c(sc2ncn1Cc1ccccc1)CC(NCCc1ccncc1)CC3` (centres undefined) was 18%.
On to `O=c1c2c3c(sc2ncn1Cc1ccc2ccccc2c1)CC(NCc1cccc(F)c1)CC3` (centres undefined), for which the inhibition was 56%.
Under `COc1ccc2ccccc2c1Cn1cnc2sc(CCN)c(C)c2c1=O` stands 25%; under `COc1ccc2ccccc2c1Cn1cnc2sc3c(c2c1=O)CCC(Nc1ccc(F)cc1)C3` (centres undefined), 44%.
With `O=c1c2c3c(sc2ncn1Cc1cccc2ccccc12)CC(NCc1cccc(F)c1)CC3` (centres undefined), the inhibition was determined as 65%.
The value for `COc1ccc2ccccc2c1Cn1cnc2sc(CCN(C)C)c(C)c2c1=O` was 30%; that for `Cc1ccc(NC2CCc3c(sc4ncn(Cc5ccc6ccccc6c5)c(=O)c34)C2)cc1` (centres undefined) was 29%; that for `N#Cc1ccc(CNC2CCc3c(sc4ncn(Cc5cccc(-c6ccccc6)c5)c(=O)c34)C2)cc1` (centres undefined) was 75%.
On to `O=c1c2c3c(sc2ncn1Cc1cccc(-c2ccccc2)c1)CC(NCc1ccc(Cl)cc1)CC3` (centres undefined), for which the inhibition is 56%.
Under `COc1ccc(Cn2cnc3sc4c(c3c2=O)CCC(NCCNC(C)=O)C4)c2ccccc12` (centres undefined) stands 58%; under `N#Cc1ccc(CNC2CCc3c(sc4ncn(Cc5cccc6ccccc56)c(=O)c34)C2)cc1` (centres undefined), 66%.
As to `CC(=O)NCCNC1CCc2c(sc3ncn(Cc4cccc(-c5ccccc5)c4)c(=O)c23)C1` (centres undefined), the inhibition worked out at 65%.
The value for `Cc1ccc(NC2CCc3c(sc4ncn(Cc5cccc6ccccc56)c(=O)c34)C2)cc1` (centres undefined) was 50%; that for `COc1cccc(Cn2cnc3sc4c(c3c2=O)CCC(NCc2ccccc2OC)C4)c1` (centres undefined) was 64%; that for `COc1ccccc1NC1CCc2c(sc3ncn(Cc4cccc(-c5ccccc5)c4)c(=O)c23)C1` (centres undefined) was 26%.
On to `COc1ccccc1Cn1cnc2sc3c(c2c1=O)CCC(NCCc1cccnc1)C3` (centres undefined), for which the inhibition came to 38%.
The value for `COc1ccccc1Cn1cnc2sc3c(c2c1=O)CCC(NCc1ccccn1)C3` (centres undefined) was 35%.
The value for `COc1ccc2ccccc2c1Cn1cnc2sc3c(c2c1=O)CCC(NCc1ccccc1F)C3` (centres undefined) was 64%.
Under `COc1ccc(Cn2cnc3sc4c(c3c2=O)CCC(NCc2cccc(Cl)c2)C4)c2ccccc12` (centres undefined) stands 6.5%; under `O=c1c2c3c(sc2ncn1Cc1ccc2ccccc2c1)CC(NCCN1CCOCC1)CC3` (centres undefined), 47%.
For `COc1ccc(CNC2CCc3c(sc4ncn(Cc5ccccc5OC)c(=O)c34)C2)cn1` (centres undefined), the inhibition stood at 56%.
For `O=c1c2c3c(sc2ncn1Cc1ccc2ccccc2c1)CC(NC1CCCC1)CC3` (centres undefined), the inhibition worked out at 63%.
The value for `O=c1c2c3c(sc2ncn1Cc1cccc2ccccc12)CC(NCc1ccccc1)CC3` (centres undefined) was 66%; that for `O=c1c2c3c(sc2ncn1Cc1ccc2ccccc2c1)CC(NCc1cccc(Cl)c1)CC3` (centres undefined) was 49%.
For the molecule `O=c1c2c3c(sc2ncn1Cc1cccc2cccnc12)CC(NCC1CCOC1)CC3` (centres undefined), the inhibition amounted to 60%.
The value for `COc1cccc(NC2CCc3c(sc4ncn(Cc5cccc(-c6ccccc6)c5)c(=O)c34)C2)c1` (centres undefined) was 30%; that for `COc1ccc2ccccc2c1Cn1cnc2sc3c(c2c1=O)CCC(NCc1ccc(Cl)cc1)C3` (centres undefined) was 40%.
Under `CC(=O)NCCNC1CCc2c(sc3ncn(Cc4ccc5ccccc5c4)c(=O)c23)C1` (centres undefined) stands 47%; under `COc1ccccc1CCNC1CCc2c(sc3ncn(Cc4c(OC)ccc5ccccc45)c(=O)c23)C1` (centres undefined), 65%.
In the case of `COc1cccc(CNC2CCc3c(sc4ncn(Cc5cccc6ccccc56)c(=O)c34)C2)c1` (centres undefined), the inhibition stood at 59%.
With `O=c1c2c3c(sc2ncn1Cc1cccc(-c2ccccc2)c1)CC(Nc1ccc(F)cc1)CC3` (centres undefined), the inhibition is 52%.
On to `COc1ccc(Cn2cnc3sc4c(c3c2=O)CCC(NCc2ccccc2Cl)C4)c2ccccc12` (centres undefined), for which the inhibition is 65%.
`COc1cccc(Cn2cnc3sc4c(c3c2=O)CCC(NCc2ccccc2)C4)c1` (centres undefined): the inhibition was 64%.
Under `COc1cccc(Cn2cnc3sc4c(c3c2=O)CCC(NCc2ccco2)C4)c1` (centres undefined) stands 33%.
`COc1ccc(NC2CCc3c(sc4ncn(Cc5cccc6ccccc56)c(=O)c34)C2)cc1` (centres undefined): the inhibition came to 52%.
The value for `O=c1c2c3c(sc2ncn1Cc1cccc2cccnc12)CC(NCCN1CCCC1)CC3` (centres undefined) was 29%; that for `O=c1c2c3c(sc2ncn1Cc1cccc2ccccc12)CC(NCc1ccccc1F)CC3` (centres undefined) was 71%.
Under `O=c1c2c3c(sc2ncn1Cc1cccc2cccnc12)CC(NC1CCCC1)CC3` (centres undefined) stands 30%; under `Cc1cccc(NC2CCc3c(sc4ncn(Cc5ccc6ccccc6c5)c(=O)c34)C2)c1` (centres undefined), 31%.
Under `O=c1c2c3c(sc2ncn1Cc1cccc2ccccc12)CC(NC1CCOCC1)CC3` (centres undefined) stands 59%; under `COc1ccc2ccccc2c1Cn1cnc2sc3c(c2c1=O)CCC(Nc1cccc(C)c1)C3` (centres undefined), 27%.
Regarding `O=c1c2c3c(sc2ncn1Cc1cccc2cccnc12)CC(NCc1ccccc1F)CC3` (centres undefined), the inhibition came out at 49%.
Regarding `O=c1c2c3c(sc2ncn1Cc1cccc2ccccc12)CC(NCCN1CCCC1)CC3` (centres undefined), the inhibition came to 56%.
Under `COCCNC1CCc2c(sc3ncn(Cc4cccc(-c5ccccc5)c4)c(=O)c23)C1` (centres undefined) stands 70%.
Under `COc1ccc2ccccc2c1Cn1cnc2sc(CCNCc3ccc(C#N)cc3)c(C)c2c1=O` stands 51%; under `O=c1c2c3c(sc2ncn1Cc1cccc2ccccc12)CC(NCCC1CCCCC1)CC3` (centres undefined), 65%.
Under `COc1ccc2ccccc2c1Cn1cnc2sc3c(c2c1=O)CCC(NCc1cncnc1)C3` (centres undefined) stands 33%; under `COCCNC1CCc2c(sc3ncn(Cc4cccc5cccnc45)c(=O)c23)C1` (centres undefined), 41%; under `O=c1c2c3c(sc2ncn1Cc1ccc2ccccc2c1)CC(NCc1ccccc1F)CC3` (centres undefined), 51%.
Consider `COc1ccccc1NC1CCc2c(sc3ncn(Cc4ccc5ccccc5c4)c(=O)c23)C1` (centres undefined), for which the inhibition was found to be 36%.
Under `Cc1cccc(NC2CCc3c(sc4ncn(Cc5cccc6cccnc56)c(=O)c34)C2)c1` (centres undefined) stands 62%; under `COc1ccccc1Cn1cnc2sc3c(c2c1=O)CCC(NCc1ccncc1)C3` (centres undefined), 64%; under `COc1cccc(Cn2cnc3sc4c(c3c2=O)CCC(NCCc2cccnc2)C4)c1` (centres undefined), 40%.
Turning to `O=c1c2c3c(sc2ncn1Cc1ccccc1)CC(NC1CCc2ccccc21)CC3` (centres undefined), the inhibition was 59%.
`COCCNC1CCc2c(sc3ncn(Cc4ccc(OC)c5ccccc45)c(=O)c23)C1` (centres undefined): the inhibition turned out to be 70%.
Under `COc1ccc(NC2CCc3c(sc4ncn(Cc5cccc(-c6ccccc6)c5)c(=O)c34)C2)cc1` (centres undefined) stands 31%; under `COc1ccccc1CCNC1CCc2c(sc3ncn(Cc4cccc5ccccc45)c(=O)c23)C1` (centres undefined), 60%.
In the case of `O=c1c2c3c(sc2ncn1Cc1ccccc1)CC(NCc1ccncc1)CC3` (centres undefined), the inhibition stood at 33%.
The value for `Cc1ccc(NC2CCc3c(sc4ncn(Cc5cccc(-c6ccccc6)c5)c(=O)c34)C2)cc1` (centres undefined) was 27%.
Under `O=c1c2c3c(sc2ncn1Cc1cccc2ccccc12)CC(NC1CCc2ccccc21)CC3` (centres undefined) stands 58%; under `COc1cccc(Cn2cnc3sc4c(c3c2=O)CCC(NCc2c(C)nn(C)c2C)C4)c1` (centres undefined), 14%.
For the molecule `COc1cccc(Cn2cnc3sc4c(c3c2=O)CCC(NCc2ccc(OC)nc2)C4)c1` (centres undefined), the inhibition stood at 28%.
Turning to `COc1cccc(Cn2cnc3sc4c(c3c2=O)CCC(NCc2ccccn2)C4)c1` (centres undefined), the inhibition stood at 18%.
The value for `O=c1c2c3c(sc2ncn1Cc1cccc2ccccc12)CC(Nc1ccc2c(c1)OCO2)CC3` (centres undefined) was 29%; that for `COCCNC1CCc2c(sc3ncn(Cc4c(OC)ccc5ccccc45)c(=O)c23)C1` (centres undefined) was 44%; that for `O=c1c2c3c(sc2ncn1Cc1ccccc1)CC(NCc1ccco1)CC3` (centres undefined) was 33%.
For the molecule `COc1cccc(CNC2CCc3c(sc4ncn(Cc5ccc6ccccc6c5)c(=O)c34)C2)c1` (centres undefined), the inhibition was 51%.
The value for `COc1ccc2ccccc2c1Cn1cnc2sc3c(c2c1=O)CCC(NCCN1CCOCC1)C3` (centres undefined) was 70%.
Under `COc1ccc2ccccc2c1Cn1cnc2sc3c(c2c1=O)CCC(NCCNC(C)=O)C3` (centres undefined) stands 44%.
Regarding `COc1ccccc1Cn1cnc2sc3c(c2c1=O)CCC(NCc1c(C)nn(C)c1C)C3` (centres undefined), the inhibition came to 37%.
For the molecule `O=c1c2c3c(sc2ncn1Cc1cccc(-c2ccccc2)c1)CC(NCc1ccccc1F)CC3` (centres undefined), the inhibition is 43%.
The value for `COc1ccccc1Cn1cnc2sc3c(c2c1=O)CCC(NCCc1ccncc1)C3` (centres undefined) was 26%; that for `COc1ccccc1Cn1cnc2sc3c(c2c1=O)CCC(NCc1cncnc1)C3` (centres undefined) was 45%; that for `COc1cccc(Cn2cnc3sc4c(c3c2=O)CCC(NC2CCc3ccccc32)C4)c1` (centres undefined) was 64%.
